Screens from PubChem BioAssay.
Myeloid diff 2: myeloid differentiation induction | ER-HoxA9 myeloid progenitors, lysozyme-GFP differentiation, flow cytometry | calls only at 10 µM | actives 1% (n = 360,000);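 active = normalized GFP-positive differentiation at or above the plate's own cutoff, the solvent-only control mean plus 3 SD; inconclusive = no clear call, values can overlap the other calls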;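 also: cells exposed to compound for four days before flow analysis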
Vif imaging: blocks HIV Vif function. HEK293T cells, Vif self-association by quenched fluorescence, imaging, 24 h. inhibition, % at 7.49 µM. actives 0.35% (n = 340,000). AID 602346; in the data active = inhibition above about 50%, passing the limit was not always enough; inconclusive = no clear call, values can overlap the other calls; inactive = below about 31%
T cell modulator: T cell immune modulators affecting CD8 T cell-vesicle binding; actives 0.068% (n = 330,000); response (vesicle binding), % at 7 µM; 2C CD8+ T cell-vesicle binding, flow cytometry; stronger effect = lower value;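 active = response, share of CD8 T cells binding vesicles, and their 90th percentile fluorescence all below set limits, cut at about 80% in these data, passing the limit was not always enough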;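 also: values below 100% mean blocked vesicle binding to the CD8+ T cells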
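Incubation: binding step 1.5 h, 37 °C, antibody labelling 20 min, ice; system: murine 2C transgenic CD8+ T lymphocytes; technique: cytometric PE anti-B7-1 and Alexa647 anti-CD8 signals after 1% paraformaldehyde fixation; also added: QL9-charged Drosophila Ld/ICAM-1/B7-1 vesicles; control set: naked versus QL9-loaded vesicles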
CASP6 VEID inh: inhibitors of human caspase-6 | P55212 | purified caspase-6, Z-VEID-R110 cleavage fluorescence | inhibition, % at 12.5 µM | actives 0.53% (n = 350,000);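 active = mean inhibition across replicates at least about 35%, with every replicate also reaching that limit, limit read from the data; inconclusive = only one of the two criteria met; inactive = neither criterion met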;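 also: 0% = median of neutral control wells and 100% = no fluorescence left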
Target sequence (P55212 24-179 limits assumed): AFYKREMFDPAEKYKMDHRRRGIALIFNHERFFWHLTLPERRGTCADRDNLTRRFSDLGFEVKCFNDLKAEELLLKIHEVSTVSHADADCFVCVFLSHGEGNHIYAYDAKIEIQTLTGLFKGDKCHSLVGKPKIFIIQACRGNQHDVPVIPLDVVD
Target sequence (P55212 194-293 limits assumed): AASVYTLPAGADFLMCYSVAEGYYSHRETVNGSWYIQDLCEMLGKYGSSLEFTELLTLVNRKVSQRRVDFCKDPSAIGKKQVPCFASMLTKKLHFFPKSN
Numbers without * were called inactive; i = inactive; ? = inconclusive; . = not tested or not shown; + = active, no number. Shown are actives, neighbours in structure and some others; about 1.4% of the full set was active somewhere.

SMILES	Myeloid diff 2	Vif imaging	T cell modulator	CASP6 VEID inh
O=C(N/N=C/C=C/c1ccco1)c1cnccn1	i	-1.1	92.9	22.1
O=S(=O)(N[C@@H]1CC[C@@H](CCn2cc(-c3ccccc3F)nn2)O[C@H]1CO)c1ccc(F)cc1	.	.	.	-1.5
Cc1ccc(NC(=O)C(c2ccccc2)N2CCN(CC(=O)N3CCOCC3)CC2)cc1Cl (centres undefined)	i	-5.2	675.7	46.7*
C[C@@H]1CN([C@@H](C)CO)C(=O)CCCn2cc(nn2)CO[C@H]1CN(C)S(=O)(=O)c1ccc(Oc2ccccc2)nc1	i	3.8	.	-3.2
CN(C)c1ccc(/C=C2\SC(=O)N(CCc3nnc(N)s3)C2=O)cc1	i	95.8*	301.6	-1.3
C[C@H](CO)N1C[C@H](C)[C@H](CN(C)S(=O)(=O)c2ccccc2)Oc2ncc(C#Cc3ccc(C(F)(F)F)cc3)cc2C1=O	.	.	.	2.1
Cc1cccc(Oc2cc([N+](=O)[O-])cc3c2C(=O)Nc2ccccc2O3)c1	i	-21.4	411.7	-3.1
CCCOc1ccc(CNC(=O)c2ccc3c(c2)N(CC)CCS3)cc1	+	-7.9	i	-2.1
CCCC(=O)N1CC2(C1)CN(Cc1ccc(Cl)cc1)[C@H](CO)c1[nH]c3cc(OC)ccc3c12	.	.	.	-0.2
COc1ccc(NC(=O)N(C)C[C@@H]2OCCCC[C@@H](C)Oc3ccc(NS(=O)(=O)c4ccc(OC)cc4)cc3C(=O)N([C@@H](C)CO)C[C@@H]2C)cc1	.	.	.	-3.3
CSc1ccc(/C=C(\C(=O)O)c2ccc(S(=O)(=O)N3CCCCC3)s2)cc1	i	-6.5	139.3	43.6*
C[C@H](NC(=O)[C@@H]1[C@@H](CO)[C@@H]2Cn3c(ccc(-c4ccccc4F)c3=O)[C@H]1N2C)c1ccccc1	.	.	.	-1.0
CN(C)c1ccc2c(c1)[C@H]1C[C@H](CC(=O)NCc3cccc(F)c3)O[C@@H](CO)[C@H]1O2	.	.	.	0.5
O=C(Nc1cccc2c(=O)[nH][nH]c(=O)c12)c1ccc([N+](=O)[O-])cc1	i	.	.	41.6*
O=C(O)/C(=C\c1ccc(Cl)c([N+](=O)[O-])c1)c1ccc(S(=O)(=O)N2CCCCC2)s1	i	.	294.9	31.5
COc1ccccc1Oc1coc2cc(OCC(N)=O)ccc2c1=O	i	59.5*	235.5	1.1
Cc1ccc(S(=O)(=O)N2CCN(Cc3ccccn3)CC2)cc1	i	7.5	276.7	-2.9
O/C(=C\c1nc2ccccc2nc1/C=C(\O)c1ccccc1)c1ccccc1	+	4.9	191.2	.
COc1cccc(CN(C)C(=O)CCNC(=O)c2ccc(Br)cc2)c1	+	.	935.4	-152.4
CCSc1nnc(NC(=O)c2cccs2)s1	i	-1.8	176.2	.
COCC#Cc1ccc2c(c1)O[C@H](CN(C)CC1CCOCC1)[C@@H](C)CN([C@H](C)CO)S2(=O)=O	.	.	.	3.8
O=c1ccc2[n+]([O-])c3ccc(O)cc3oc-2c1	i	7.4	.	87.9*
CC1CCN(CC(=O)N(C)c2c(N)n(Cc3ccccc3)c(=O)[nH]c2=O)CC1	+	.	.	0.3
CCS(=O)(=O)Nc1ccc2c(c1)C(=O)N(C)C[C@@H](OC)[C@H](C)CN(Cc1ccccn1)[C@H](C)CO2	.	.	.	-8.2
CC(C)C(OC(=O)C1=Cc2ccccc2OC1)C(=O)NCC1CCCO1 (centres undefined)	i	-1.4	.	47.3*
SMILES	Myeloid diff 2	Vif imaging	T cell modulator	CASP6 VEID inh
CCn1c(SCC(=O)Nc2cc(C)on2)nnc1-c1ccccc1	i	-14.3	382.2	.
COc1ccc(N2CCN(CC(=O)Nc3ccccc3C(=O)NC(C)c3ccccc3)CC2)cc1 (centres undefined)	+	16.7	.	1.0
COC(=O)[C@H]1C[C@@]2(O)CN(S(=O)(=O)c3ccc(C)cc3)C[C@@]2(OC(=O)NCc2ccc(OC)c(OC)c2)C[C@H]1C(=O)OC	i	-0.6	.	2.6
CCS(=O)(=O)N1CCC2(CC1)CN(C(=O)Nc1cccc(F)c1)[C@@H](CO)c1c2c2ccc(OC)cc2n1C	.	.	.	2.3
CCOC(=O)/C=C1\SCC(=O)N1CC(=O)NCCOC	i	-7.7	158.9	-0.6
Cc1nnc(NC(=O)Cn2nc(C)c3ccccc3c2=O)s1	i	70.2*	214.7	-4.9
CCOC(=O)[C@@H]1[C@@H]2C=C[C@]3(O2)[C@H](C(=O)NCc2ccccc2)N(CCCCCCO)C(=O)[C@@H]13	.	.	.	-6.5
C/C=C/c1ccccc1[C@H]1[C@@H](CO)N(C(=O)CN2CCOCC2)[C@H]1C#N	.	.	.	-1.6
COCC(=O)Nc1ccc2c(c1)OC[C@H](C)N(Cc1ccccc1F)C[C@H](C)[C@H](OC)CN(C)C2=O	.	.	.	-2.3
CN1CCN(C(c2ccccn2)c2cc(Cl)c3cccnc3c2O)CC1 (centres undefined)	i	2.2	212.4	-9.9
CCC(CC)COC(=O)C1=C(C)NC(=O)NC1c1cc(OC)ccc1OC (centres undefined)	i	-2.5	406.8	67.8*
CCN(CC)C(=O)CSc1nc2ccccc2c(=O)n1OC(C)C	+	11.0	469.9	.
O=C(O)c1cc(O)c2c(c1)[C@@H]([C@H]1c3cc(C(=O)O)cc(O)c3C(=O)c3c(O[C@@H]4O[C@H](CO)[C@@H](O)[C@H](O)[C@H]4O)cccc31)c1cccc(OC3O[C@H](CO)[C@@H](O)[C@H](O)[C@H]3O)c1C2=O (some centres undefined)	i	3.9	469.6	90.8*
O=C(/C=C/c1ccco1)Nc1sc2c(c1C(=O)O)CCC2	i	-0.2	378.1	60.7*
N#Cc1cccc(S(=O)(=O)NNC(=O)C23CC4CC(CC(C4)C2)C3)c1	i	7.0	58.3*	-1.3
COc1cc(C(=O)Nc2ccc3c(c2)ncn3C)cc(OC)c1OC	i	76.5*	293.8	0.0
CC(C)N1CC2(CC(c3ccccc3F)=NO2)CN1C(=O)c1ccco1 (centres undefined)	i	1.2	.	3.2
Cc1cccc2c1NC(=O)C2=O	i	2.8	.	28.1
CCOC(=O)c1cc(-c2ccco2)nn1-c1ccc(C)cc1	i	-0.8	182.5	-0.1
O=[N+]([O-])c1ccc(N/N=C/c2cn(-c3ccccc3)nc2-c2ccccc2)cc1	+	14.7	213.1	.
COCCN1C(=O)/C(=C/c2ccc(N3CCCC3)cc2C)SC1=S	+	1.8	418.6	0.4
Cc1ccc(/C=C2/CNC/C(=C/c3ccc(C)cc3)C2=O)cc1	?	120.3*	.	-1.9
CC1CCCCC1NC(=O)CCCCn1c(=O)[nH]c2ccsc2c1=O (centres undefined)	+	-5.4	237.3	0.4
COC(=O)CCC(=O)OC1(C)C(=O)C=C2C=C(C3CC3)N(CCCCO)C=C2C1=O (centres undefined)	i	-1.5	187.3	37.4*
COC(=O)c1ccccc1COn1c(=O)c(C)[n+]([O-])c2ccccc21	i	-9.7	129.3	.
Cc1[nH]nc(C(F)(F)F)c1CCC(=O)NC1CCCCCC1	i	58.5*	379.2	-1.1
Cc1nnc(SCC(=O)NC2CCCCCC2)n1C(C)C	i	9.7	505.9	43.7*
